From ChEMBL document CHEMBL5236602, “Synthesis and Characterization of NUC-7738, an Aryloxy Phosphoramidate of 3'-Deoxyadenosine, as a Potential Anticancer Agent” (J Med Chem, 2022)
Calls of active or inactive are those of the source. No cut-off for these calls is given here.

Columns and labels:
HL-60 [1] = test: Cytotoxicity against human HL-60 cells assessed as cell death incubated for 72 hrs by MTS assay; type: functional; details: read-out: LC50 (the source's name)
Method in brief: (§1)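 Contracted MTS assay. Cells seeded the day before treatment and exposed 72 h to nine serial concentrations (3.16-fold steps, top 198 μM), tested in duplicate. MTS added, then 4 h at 37 °C and absorbance read. LC50 is the concentration killing 50% of cells. MI% is the maximum inhibition over the tested range.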

HL-60 [2] = test: Cytotoxicity against human HL-60 cells assessed as maximum cell growth inhibition incubated for 72 hrs by MTS assay relative to control; type: functional
Method in brief: (§2)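 Cells from the 20-line panel were seeded the day before dosing, then exposed to compound for 72 h. MTS was added, followed by 4 h at 37 °C, and absorbance was read. Nine serial 3.16-fold dilutions were tested, top 198 μM, in duplicate. MI% is the maximum inhibitory effect across the tested concentration range.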

KG-1 = test: Cytotoxicity against human KG-1 cells assessed as maximum cell growth inhibition incubated for 72 hrs by MTS assay relative to control; type: functional; method in brief: as §2
MOLT-4 [3] = test: Cytotoxicity against human MOLT-4 cells assessed as cell death incubated for 72 hrs by MTS assay; type: functional; details: read-out: LC50 (the source's name); method in brief: as §1
MOLT-4 [4] = test: Cytotoxicity against human MOLT-4 cells assessed as maximum cell growth inhibition incubated for 72 hrs by MTS assay relative to control; type: functional; method in brief: as §2
K562 [5] = test: Cytotoxicity against human K562 cells assessed as cell death incubated for 72 hrs by MTS assay; type: functional; details: read-out: LC50 (the source's name); method in brief: as §1
K562 [6] = test: Cytotoxicity against human K562 cells assessed as maximum cell growth inhibition incubated for 72 hrs by MTS assay relative to control; type: functional; method in brief: as §2
MV4-11 = test: Cytotoxicity against human MV4-11 cells assessed as maximum cell growth inhibition incubated for 72 hrs by MTS assay relative to control; type: functional; method in brief: as §2
THP-1 = test: Cytotoxicity against human THP-1 cells assessed as cell death incubated for 72 hrs by MTS assay; type: functional; details: read-out: LC50 (the source's name); method in brief: as §1
HEL 92.1.7 [7] = test: Cytotoxicity against human HEL 92.1.7 cells assessed as cell death incubated for 72 hrs by MTS assay; type: functional; details: read-out: LC50 (the source's name); method in brief: as §1
HEL 92.1.7 [8] = test: Cytotoxicity against human HEL 92.1.7 cells assessed as maximum cell growth inhibition incubated for 72 hrs by MTS assay relative to control; type: functional; method in brief: as §2
NCI-H929 [9] = test: Cytotoxicity against human NCI-H929 cells assessed as cell death incubated for 72 hrs by MTS assay; type: functional; details: read-out: LC50 (the source's name); method in brief: as §1
NCI-H929 [10] = test: Cytotoxicity against human NCI-H929 cells assessed as maximum cell growth inhibition incubated for 72 hrs by MTS assay relative to control; type: functional; method in brief: as §2
RPMI-8226 [11] = test: Cytotoxicity against human RPMI-8226 cells assessed as cell death incubated for 72 hrs by MTS assay; type: functional; details: read-out: LC50 (the source's name); method in brief: as §1
RPMI-8226 [12] = test: Cytotoxicity against human RPMI-8226 cells assessed as maximum cell growth inhibition incubated for 72 hrs by MTS assay relative to control; type: functional; method in brief: as §2
Jurkat [13] = test: Cytotoxicity against human Jurkat cells assessed as cell death incubated for 72 hrs by MTS assay; type: functional; details: read-out: LC50 (the source's name); method in brief: as §1
Z-138 [14] = test: Cytotoxicity against human Z138 cells assessed as cell death incubated for 72 hrs by MTS assay; type: functional; details: read-out: LC50 (the source's name); method in brief: as §1
Z-138 [15] = test: Cytotoxicity against human Z138 cells assessed as maximum cell growth inhibition incubated for 72 hrs by MTS assay relative to control; type: functional; method in brief: as §2
RL [16] = test: Cytotoxicity against human RL cells assessed as maximum cell growth inhibition incubated for 72 hrs by MTS assay relative to control; type: functional; method in brief: as §2
HepG2 [17] = test: Cytotoxicity against human HepG2 cells assessed as cell death incubated for 72 hrs by MTS assay; type: functional; details: read-out: LC50 (the source's name); method in brief: as §1
HepG2 [18] = test: Cytotoxicity against human HepG2 cells assessed as maximum cell growth inhibition incubated for 72 hrs by MTS assay relative to control; type: functional; method in brief: as §2
MCF7 [19] = test: Cytotoxicity against human MCF7 cells assessed as cell death incubated for 72 hrs by MTS assay; type: functional; details: read-out: LC50 (the source's name); method in brief: as §1
MCF7 [20] = test: Cytotoxicity against human MCF7 cells assessed as maximum cell growth inhibition incubated for 72 hrs by MTS assay relative to control; type: functional; method in brief: as §2
BXPC-3 = test: Cytotoxicity against human BXPC-3 cells assessed as cell death incubated for 72 hrs by MTS assay; type: functional; details: read-out: LC50 (the source's name); method in brief: as §1
HT-29 = test: Cytotoxicity against human HT-29 cells assessed as maximum cell growth inhibition incubated for 72 hrs by MTS assay relative to control; type: functional; method in brief: as §2
SW-620 [21] = test: Cytotoxicity against human SW620 cells assessed as cell death incubated for 72 hrs by MTS assay; type: functional; details: read-out: LC50 (the source's name); method in brief: as §1
SW-620 [22] = test: Cytotoxicity against human SW620 cells assessed as maximum cell growth inhibition incubated for 72 hrs by MTS assay relative to control; type: functional; method in brief: as §2
RL [23] = test: Potency index, ratio of 3'-Deoxyadenosine LC50 to test compound LC50 for cytotoxicity against human RL cells assessed as cell death incubated for 72 hrs by MTS assay; type: functional
HL-60 [24] = test: Potency index, ratio of 3'-Deoxyadenosine LC50 to test compound LC50 for cytotoxicity against human HL-60 cells assessed as cell death incubated for 72 hrs by MTS assay; type: functional
K562 [25] = test: Potency index, ratio of 3'-Deoxyadenosine LC50 to test compound LC50 for cytotoxicity against human K562 cells assessed as cell death incubated for 72 hrs by MTS assay; type: functional
Jurkat [26] = test: Potency index, ratio of 3'-Deoxyadenosine LC50 to test compound LC50 for cytotoxicity against human Jurkat cells assessed as cell death incubated for 72 hrs by MTS assay; type: functional
CCRF-CEM [27] = test: Potency index, ratio of 3'-Deoxyadenosine LC50 to test compound LC50 for cytotoxicity against human CCRF-CEM cells assessed as cell death incubated for 72 hrs by MTS assay; type: functional
[28] = Prodrug conversion in human CCRF-CEM cells assessed as fold increase in 3'-dATP level at 50 uM incubated for 2 hrs by LC-MS/MS analysis relative to 3'-Deoxyadenosine; type: ADME, cell-based
[29] = Prodrug conversion in human K562 cells assessed as fold increase in 3'-dATP level at 50 uM incubated for 2 hrs by LC-MS/MS analysis relative to 3'-Deoxyadenosine; type: ADME, cell-based; details: k562, 2 h
[30] = Prodrug conversion in human HL-60 cells assessed as fold increase in 3'-dATP level at 50 uM incubated for 2 hrs by LC-MS/MS analysis relative to 3'-Deoxyadenosine; type: ADME, cell-based; details: hl-60, 2 h
CCRF-CEM [31] = test: Cytotoxicity against deoxynucleotidyl transferase-positive human CCRF-CEM cells assessed as cell death preincubated with adenosine deaminase inhibitor, EHNA for 5 mins followed by compound addition and […]; type: functional, cell-based
RL [32] = test: Cytotoxicity against deoxynucleotidyl transferase-negative human RL cells assessed as cell death preincubated with adenosine deaminase inhibitor, EHNA for 5 mins followed by compound addition and […]; type: functional, cell-based
RL [33] = test: Cytotoxicity against deoxynucleotidyl transferase-negative human RL cells assessed as cell death preincubated with adenosine kinase inhibitor, A-134974 for 5 mins followed by compound addition and […]; type: functional, cell-based
[34] = Metabolic stability in pooled cryopreserved human hepatocytes assessed as half life at 1 uM incubated for 60 mins by HPLC-MS/MS analysis; type: ADME, cell-based, Hepatocyte
Method in brief: (§3)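 Pooled cryopreserved human hepatocytes were thawed, washed and resuspended in Krebs–Henseleit buffer, pH 7.3. Compound was added at 1 μM final and incubated 0 and 60 min at 37 °C/5% CO2. Reactions were stopped with acetonitrile, centrifuged, and the supernatant analysed by HPLC-MS/MS.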

[35] = Metabolic stability in pooled cryopreserved human hepatocytes assessed as intrinsic clearance measured per 10^6 cells at 1 uM incubated for 60 mins by HPLC-MS/MS analysis; type: ADME, cell-based, Hepatocyte; details: 1 h; method in brief: as §3

C[C@@H](NP(=O)(OC[C@@H]1C[C@@H](O)[C@H](n2cnc3c(N)ncnc32)O1)Oc1cccc2ccccc12)C(=O)OCc1ccccc1 (stereo not given in full)
CC50 (HL-60 [1]): 6.37 µM
Imax (HL-60 [2]): 100%
Imax (KG-1): 100%
CC50 (MOLT-4 [3]): 0.32 µM
Imax (MOLT-4 [4]): 100%
CC50 (K562 [5]): 4.93 µM
Imax (K562 [6]): 97%
Imax (MV4-11): 99%
CC50 (THP-1): 46.5 µM
CC50 (HEL 92.1.7 [7]): 2.94 µM
Imax (HEL 92.1.7 [8]): 98%
CC50 (NCI-H929 [9]): 3.38 µM
Imax (NCI-H929 [10]): 99%
CC50 (RPMI-8226 [11]): 19 µM
Imax (RPMI-8226 [12]): 102%
CC50 (Jurkat [13]): 0.9 µM
CC50 (Z-138 [14]): 6.32 µM
Imax (Z-138 [15]): 100%
Imax (RL [16]): 96%
CC50 (HepG2 [17]): 11.5 µM
Imax (HepG2 [18]): 95%
CC50 (MCF7 [19]): 1.39 µM
Imax (MCF7 [20]): 99%
CC50 (BXPC-3): 74 µM
Imax (HT-29): 98%
CC50 (SW-620 [21]): 11.4 µM
Imax (SW-620 [22]): 93%
RatioLC50 (RL [23]): 3
RatioLC50 (HL-60 [24]): 3
RatioLC50 (K562 [25]): 3
RatioLC50 (Jurkat [26]): 200
RatioLC50 (CCRF-CEM [27]): 3
fold change (FC) [28]: 3
fold change (FC) [29]: 3
fold change (FC) [30]: 3
Activity (CCRF-CEM [31]): Active
Activity (RL [32]): Active
Activity (RL [33]): Active
half-life at 1 µM [34]: 43.4 min
CLint [35]: 20.8 µL/min/1e6 cells
